APJ antagonist – blocks the human apelin receptor APJ. CHO-K1 APJ beta-arrestin complementation, luminescence. inhibition, % at 20 µM. 330,000 compounds, 0.32% hits. AID 2521;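 active = inhibition above about 40% at 20 µM, limit read from the data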;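 note: cells challenged with 10 nM apelin-13 agonist together with compound; plate controls were apelin-13 plus DMSO wells for no effect and DMSO wells lacking apelin-13 for full effect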
CXCR6 block – CXCR6 (human) receptor inhibition. 360,000 compounds, 0.36% hits. AID 602244. CHO-K1 PathHunter CXCR6 beta-arrestin, luminescence. inhibition, % at 20 µM. O00574; in the data active = inhibition above about 34%, passing the limit was not always enough;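 note: antagonist mode with CXCL16 agonist at 10 nM final; 0% = 10 nM CXCL16 with DMSO and 100% = unstimulated wells without agonist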
Target sequence (O00574 whole entry, looked up): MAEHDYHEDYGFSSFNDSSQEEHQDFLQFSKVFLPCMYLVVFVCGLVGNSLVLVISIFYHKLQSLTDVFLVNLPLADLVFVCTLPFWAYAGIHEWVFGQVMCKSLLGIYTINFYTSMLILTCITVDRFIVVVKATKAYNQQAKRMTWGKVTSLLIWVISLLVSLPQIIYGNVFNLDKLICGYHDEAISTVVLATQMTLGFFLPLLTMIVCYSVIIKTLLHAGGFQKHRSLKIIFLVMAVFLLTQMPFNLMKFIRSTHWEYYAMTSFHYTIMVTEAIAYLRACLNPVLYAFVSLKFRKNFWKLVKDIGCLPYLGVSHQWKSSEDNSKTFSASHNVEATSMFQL
EBI2 antag – blocks human EBI2 receptor beta-arrestin signaling; EBI2 beta-arrestin recruitment, luminescence, 7a,25-OHC stimulated; inhibition, % at 5 µM; 360,000 compounds, 0.81% hits; in the data active = inhibition above about 38%;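 note: enzyme fragment complementation signal reports receptor beta-arrestin coupling in cells; 0% = agonist plus DMSO wells and 100% = wells without agonist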
Target sequence (P32249 whole entry, looked up, the tested form may be a part): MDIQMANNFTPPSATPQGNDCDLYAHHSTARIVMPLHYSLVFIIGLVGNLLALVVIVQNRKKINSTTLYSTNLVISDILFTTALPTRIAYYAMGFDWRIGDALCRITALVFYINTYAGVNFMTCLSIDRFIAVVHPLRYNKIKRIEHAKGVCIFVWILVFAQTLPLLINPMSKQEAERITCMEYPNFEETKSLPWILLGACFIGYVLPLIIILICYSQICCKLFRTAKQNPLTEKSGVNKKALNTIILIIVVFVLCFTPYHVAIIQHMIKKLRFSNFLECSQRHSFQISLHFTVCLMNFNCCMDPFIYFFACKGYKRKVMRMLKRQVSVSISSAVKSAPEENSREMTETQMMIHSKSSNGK
APJ ag – activates the human apelin receptor APJ | activation, % at 20 µM | CHO-K1 APJ PathHunter beta-arrestin, luminescence; 0% DMSO wells, 100% apelin | P35414 | 330,000 compounds, 0.11% hits | AID 2520;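 active = activation more than six SD over the plate average, tested at 20 µM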;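 note: 0% = DMSO alone and 100% = apelin-13 at 10 nM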
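system = engineered CHO-K1 APJ arrestin reporter cells | input = 1000 cells per well | timing = overnight seeding, 90 min compound at 25 °C, 1 h detection | measured by = enzyme-fragment complementation luminescence | read-out = beta-arrestin recruitment to APJ as agonist activity, luminescent signal | control set = negative DMSO alone, positive Apelin-13 at 10 nM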
CCR6 antagonist – CCR6 (human) receptor antagonism. AID 493098. P51684. CHO-K1 CCR6 PathHunter beta-arrestin, luminescence, CCL20-stimulated. inhibition, % at 20 µM. 340,000 compounds, 0.49% hits;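 active = compounds whose inhibition of the agonist-driven luminescence signal at 20 µM reaches about 50%, limit read from the data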;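 note: cells stimulated with CCL20 at 14 nM final; plate controls were DMSO with CCL20 for no effect and DMSO without agonist for full effect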
EBI2 conf – confirmation of human EBI2 receptor antagonists; shares compounds with EBI2 antag; EBI2 beta-arrestin luminescence, 7a,25-OHC antagonism; inhibition, % at 5 µM; 2,400 compounds, 29% hits;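 active = inhibition of at least 50%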
EBI2 agonist – activates EBI2, counter-screen for EBI2 antagonists. shares compounds with EBI2 antag. EBI2-expressing cells, agonist mode, luminescence, 60 min; 0% vehicle, 100% 7α,25-dihydroxycholesterol control. activation, % at 5 µM. 2,400 tested, under 10 active. AID 652000;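 active = activation of at least 50%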
bGal cs – beta-galactosidase inhibition counter-screen; inhibition, % at 5 µM; purified beta-galactosidase, luminescent Galacton Star, 15 min; 2,400 compounds, 1% hits; shares compounds with EBI2 antag;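 active = replicate-average signal at least 3 plate SD below neutral wells, shown as high inhibition, flagging enzyme-inhibiting false positives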;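 note: 0% = DMSO wells with enzyme and 100% = wells lacking enzyme; higher means stronger loss of beta-gal luminescence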
Numbers without * were called inactive; x = no result given. The list is not random: actives were taken first. Their share in the collection is about 1.5%.

SMILES | APJ antagonist | CXCR6 block | EBI2 antag | APJ ag | CCR6 antagonist | EBI2 conf | EBI2 agonist | bGal cs
O=C(c1ccc2ccccc2c1)N1CCN(Cc2ccccc2)CC1 | -19 | -4 | 90* | -2 | 7 | 77* | 1 | 6
CC(C)(C)c1ccc(C(=O)NCc2ccc(Cl)cc2)cc1 | -4 | 2 | 53* | -1 | 5 | 34 | 1 | 6
Cc1c(NC(=O)/C(C#N)=C/c2c(Oc3ccccc3)nc3ccccn3c2=O)c(=O)n(-c2ccccc2)n1C | 7 | 0 | 28 | -1 | 2 | x | x | x
Cc1ccc(C(=O)N2CCN(c3ccc([N+](=O)[O-])c(NCc4ccco4)c3)CC2)cc1 | -8 | 8 | 42* | -4 | 15 | 13 | -1 | -6
COCCCNC(=O)c1ccc2c(=O)n(Cc3ccc(Cl)cc3)c(=S)[nH]c2c1 | 16 | 3 | 0 | -2 | 14 | x | x | x
CCOc1ccc(N(CC(=O)NCCOc2ccc(C)cc2)S(=O)(=O)c2ccccc2)cc1 | 3 | 11 | 91* | 2 | 6 | 65* | 2 | 4
CSc1cccc(NC(=O)C2CC(=O)N(Cc3ccccc3)C2)c1 (stereo not given) | 11 | -2 | 0 | 8 | 16 | x | x | x
O=c1n(Cc2ccccc2)c2cc(Cl)cnc2n1Cc1ccccc1 | 29 | 8 | 71* | -3 | 19 | 50* | 0 | 6
CN1CCN(C(=O)/C=C/c2ccc3c(c2)OCO3)CC1 | -13 | -11 | 37 | 7 | 20 | x | x | x
Cc1ccc(CN2CCCC(CO)(Cc3ccccc3C)C2)s1 (stereo not given) | 4 | 9 | 3 | -4 | 14 | x | x | x
CCCCCCCCCCC[N+](C)(C)CC/C=C1/c2ccccc2Sc2ccc(Cl)cc21 | 3 | 4 | -3 | 1 | 11 | x | x | x
COc1cc([N+](=O)[O-])c2ncsc2c1 | 6 | -5 | -9 | 3 | -2 | x | x | x
Cc1ccc(CNC(=O)C2CCC(CNc3c(N4CCC(C)CC4)c(=O)c3=O)CC2)cc1 (stereo not given) | -2 | 5 | 84* | -2 | 9 | 57* | 1 | 12
O=C(COC(=O)CCc1nc2ccccc2c(=O)[nH]1)Nc1ccc(OC(F)(F)F)cc1 | 12 | 3 | 0 | -1 | 4 | x | x | x
CC(C)c1ccc(S(=O)(=O)N2CCN(C(=O)c3cc(-c4ccccc4)n[nH]3)CC2)cc1 | -52 | 8 | 75* | -3 | 21 | 34 | -1 | -12
CC1CCCCN1C(=S)Nc1ccc(OC(F)F)cc1 (stereo not given) | -9 | 14 | 50* | -1 | -3 | 1 | -1 | -14
O=C(Nc1ccc(S(=O)(=O)NCC2CCCO2)cc1)C1CC(=O)N(c2ccccc2)C1 (stereo not given) | 10 | 0 | 5 | -3 | 3 | x | x | x
COc1ccc(OCC(=O)N2CCN(C(=O)c3ccccc3)CC2)cc1 | -11 | -3 | 77* | -5 | -3 | 74* | -1 | -19
CCOC(=O)C1=NNC(C(=O)O)C1c1ccccc1 (stereo not given) | x | -3 | 1 | x | 1 | x | x | x
CCCCCCCCCCn1c2c(c(=N)c3c1CCC3)CCC2 | 27 | -11 | -7 | -4 | 19 | x | x | x
CCc1nc2ccc(C(=O)N(CC)CCN(C)C)cn2c1N(CC)C(=O)NCCc1ccccc1 | x | 4 | -4 | x | x | x | x | x
CCOC(=O)[C@]12CCCC=C1N(Cc1ccc(Cl)cc1Cl)C(=O)[C@H](CC(=O)N1CCN(C(=O)c3ccco3)CC1)C2 | x | 9 | 16 | x | x | x | x | x
CCCCn1c(Nc2ccccc2)nc2ccccc21 | 13 | -4 | -9 | 0 | 2 | x | x | x
COc1ccc(N2CCN(C(=O)C(=O)c3cccc([N+](=O)[O-])c3)CC2)cc1 | x | x | -5 | x | x | x | x | x
COc1ccc(N2CCN(C(=O)c3ccc4[nH]c(C)c(C)c4c3)CC2)cc1 | -33 | -4 | 85* | 5 | 8 | 73* | 1 | -7
SMILES | APJ antagonist | CXCR6 block | EBI2 antag | APJ ag | CCR6 antagonist | EBI2 conf | EBI2 agonist | bGal cs
COc1ccc(S(=O)(=O)N2CCC(C(=O)N[C@@H](C)C(=O)NCc3cccnc3)CC2)cc1 | x | 2 | -7 | x | x | x | x | x
O=C(CN(Cc1ccc(Br)cc1)S(=O)(=O)c1ccccc1)NCc1cccnc1 | 0 | 6 | -12 | -2 | 14 | x | x | x
Cc1ccc(CNC(=O)C2CCN(S(=O)(=O)c3ccc4c(c3)OCCCO4)CC2)cc1 | 6 | 3 | 79* | -1 | 9 | 67* | 2 | 8
COc1cc2c(cc1NC(=S)NC(=O)/C=C/c1ccco1)oc1ccccc12 | 13 | -3 | 55* | -5 | 10 | 51* | -2 | -16
CCn1c(SCC(=O)NNC(=O)c2ccc(C)cc2)nnc1-c1ccco1 | -6 | 5 | 80* | 0 | 11 | 50 | -1 | -18
COc1ccc(-n2cc(-c3ccc(Br)cc3)[nH]c2=S)cc1 | -6 | 1 | 79* | -1 | -7 | 52* | -2 | -8
COc1ccc(CNC(=O)C2CCN(S(=O)(=O)c3ccc4c(c3)N(C(C)=O)CCO4)CC2)cc1 | 28 | -8 | 73* | -1 | 9 | 46 | 1 | 3
CCOC1=C2CN(S(=O)(=O)c3ccc(C)cc3)[C@@H](c3ccccc3)C[C@H]2[C@H]2C(=O)N(c3ccccc3)C(=O)[C@H]2C1 | x | 2 | 6 | x | x | x | x | x
COc1cc(CN2C(=O)C(C)ON=C2c2cccs2)cc(OC)c1 (stereo not given) | x | 8 | 6 | x | x | x | x | x
CCOC(=O)c1cnc(SCC(=O)Nc2cc(C(F)(F)F)ccc2N2CCOCC2)nc1N | 2 | -12 | 85* | 1 | 31 | 86* | 3 | 5
O=C(/C=C/c1ccc2c(c1)OCO2)N1CCN(c2n[nH]c(=O)[nH]c2=O)CC1 | 5 | -6 | 14 | -4 | 4 | x | x | x
Cc1cc(C)c(S(=O)(=O)N2CCN(C(=O)CCn3nc(C)c(C)c3C)CC2)c(C)c1 | -7 | 0 | 47* | 0 | 9 | 40 | 0 | -3
Cc1ccc(C)c(S(=O)(=O)/N=C2\C=C(NS(=O)(=O)c3ccccc3)C(=O)c3ccccc32)c1 | 37 | 34 | 9 | -3 | 45 | x | x | x
CCOc1ccc(NC(=O)Nc2cc(-c3ccccc3)sc2C(=O)OC)cc1 | -48 | -4 | 46* | -1 | 6 | 21 | -1 | -17
CCC(C)Sc1ccc(-c2nc3ccc(Cl)cn3c2NCc2ccccc2)cc1 (stereo not given) | -1 | -3 | 44* | 1 | 9 | 28 | -2 | -14
CC(C)(C)OC(=O)N1CCCN(C(=O)c2ccc(Cl)cc2)CC1 | 13 | -14 | -1 | -2 | 9 | x | x | x
O=C(COc1ccc(Br)cc1)Nc1ccc(S(=O)(=O)Nc2ccccn2)cc1 | -7 | 2 | 43* | 2 | 3 | 25 | -1 | -10

High-throughput results from PubChem BioAssay.
